The record followed here is ChEMBL document CHEMBL3044558, “Structure-activity relationship development of dihaloaryl triazole compounds as insecticides and acaricides. 1. Phenyl thiophen-2-yl triazoles” (2007).

Assay [1] deals with Heliothis virescens. The assay can be described thus: Insecticidal activity against Heliothis virescens (tobacco budworm) second-instar larvae infested on 400 ppm compound pre-treated cotton cotyledon disk assessed as insect mortality measured 5 days post compound treatment under green house conditions. Type of assay: functional.
Assay [2] deals with Heliothis virescens. The assay can be described thus: Insecticidal activity against Heliothis virescens (tobacco budworm) second-instar larvae infested on compound pre-treated cotton cotyledon disk assessed as insect mortality measured 5 days post compound treatment under green house conditions. The assay is classed as functional. The following applies: for LC50: Heliothis virescens. The essentials: (§1)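 Leaf disks treated, air-dried and placed singly in cups. Cotton cotyledon disks each get one second-instar tobacco budworm larva; cabbage leaf disks each get one second-instar cabbage looper larva. Cups are capped and held in a growth chamber at 25 °C, 50-55% RH, 14 h light/10 h dark for 5 days.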

For assay [3], the system named is Spodoptera exigua. The experiment in a line: Insecticidal activity against Spodoptera exigua second-instar larvae feeded on 400 ppm compound treated lepidopteran diet assessed as insect mortality measured 5 days post compound treatment under green house conditions. The following applies: at 400 ppm. The assay is classed as functional.
Assay [4] has as its system Tetranychus urticae. The assay can be described thus: Insecticidal activity against female Tetranychus urticae (two-spotted spider mite) infested cotton leaf disks followed by 2.5 ppm compound spraying after oviposit assessed as insect mortality measured after 6 days post compound application under green house conditions. Type of assay: functional. The following applies: foliar, 144 h.

In assay [5] the test system is Myzus persicae. The experiment in a line: Insecticidal activity against Myzus persicae (green peach aphid) assessed as insect mortality at 50 ppm. Type of assay: functional.
The test system of assay [6] is Aphis gossypii. The assay can be described thus: Insecticidal activity against Aphis gossypii (cotton aphid) infested one week old Crookneck squash plants assessed as insect mortality measured after 3 days post compound application under green house conditions. The assay is classed as functional. The following applies: for LC50: Aphis gossypii, 72 h.
Assay [7] relates to Trichoplusia ni. The assay can be described thus: Insecticidal activity against Trichoplusia ni (cabbage looper) second-instar larvae infested on 400 ppm compound pre-treated cabbage leaf disk assessed as insect mortality measured 5 days post compound treatment under green house conditions. Type of assay: functional. The following applies: at 400 ppm.
Assay [8] has as its system Bemisia tabaci. The experiment in a line: Insecticidal activity against Bemisia tabaci (sweet potato whitefly) second-instar larvae infested five weeks old cotton plants followed by compound 250 ppm compound spraying after insect oviposit assessed as insect mortality measured 13 days post compound treatment under green house conditions. Type of assay: functional.
Assay [9] relates to Spodoptera exigua. The assay can be described thus: Insecticidal activity against Spodoptera exigua second-instar larvae feeded on compound treated lepidopteran diet assessed as insect mortality measured 5 days post compound treatment under green house conditions. The assay is classed as functional. The following applies: for LC50: Spodoptera exigua, 120 h.
Assay [10] deals with Trichoplusia ni. The assay can be described thus: Insecticidal activity against Trichoplusia ni (cabbage looper) second-instar larvae infested on compound pre-treated cabbage leaf disk assessed as insect mortality measured 5 days post compound treatment under green house conditions. The following applies: for LC50: Trichoplusia ni, foliar. Type of assay: functional. An outline of the steps: as §1

Assay [11] deals with Aphis gossypii. The assay can be described thus: Insecticidal activity against Aphis gossypii (cotton aphid) infested one week old Crookneck squash plants assessed as insect mortality at 50 ppm measured after 3 days post compound application under green house conditions. Type of assay: functional. The following applies: 72 h.
Assay [12] has as its system Trichoplusia ni.
In assay [13] the test system is Tetranychus urticae.
The subject of assay [14] is Aphis gossypii.
In assay [15] the test system is Bemisia tabaci.
Assay [16] deals with Spodoptera exigua.
Assay [17] deals with Heliothis virescens.
Assay [18] relates to Aphis gossypii. The experiment in a line: Insecticidal activity against Aphis gossypii (cotton aphid) infested one week old Crookneck squash plants assessed as insect mortality at 5 ppm measured after 3 days post compound application under green house conditions. Type of assay: functional. The following applies: 72 h.
Assay [19] relates to Tetranychus urticae. The experiment in a line: Insecticidal activity against female Tetranychus urticae (two-spotted spider mite) infested cotton leaf disks followed compound spraying after oviposit assessed as insect mortality measured after 6 days post compound application under green house conditions. The following applies: Tetranychus urticae, foliar, 144 h. The assay is classed as functional.

In brackets after ≈: the same amount, converted by molar mass. Activity calls are given as the source filed them. The rule behind the calls is not given here.

`Cc1c(-c2ccc(OC(F)(F)F)cc2)csc1-c1nc(-c2c(F)cccc2Cl)nn1C`: the mortality in assay [1], in assay [3], in assay [7] and in assay [8] was 90% throughout. Further, the LC50 in assay [2] is more than 400 µg/mL; in assay [5], 23.3 µg/mL (≈ 49.8 µM); in assay [6], 0.07 µg/mL (≈ 0.15 µM); in assay [9], 21.9 µg/mL (≈ 46.8 µM); in [10], 15.8 µg/mL (≈ 33.8 µM). Besides, the mortality at 2.5 ppm in assay [4] was determined as 90%. The LC90 in [6] came out at 22.2 ppm. Besides, in [11], the mortality at 50 ppm worked out at 90%.
As for `Cn1nc(-c2c(F)cccc2Cl)nc1-c1cc(Br)c(-c2ccc(C(F)(F)F)cc2)s1`, the mortality entry in [12], in assay [13], in assay [14], in assay [15], in assay [16] and in assay [17] was “inactive” throughout.
As for `CC1(C)C(C=C(Cl)Cl)C1C(=O)OC(C#N)c1cccc(Oc2ccccc2)c1` (stereo not drawn) [ALPHA-CYPERMETHRIN], the LC50 in assay [2] is 1.3 µg/mL (≈ 3.12 µM); in assay [9], 1.6 µg/mL (≈ 3.84 µM); in assay [10] it was 0.6 µg/mL (≈ 1.44 µM).
For `Cn1nc(-c2c(F)cccc2Cl)nc1-c1ccc(-c2ccc(C(F)(F)F)cc2)s1`, the mortality at 2.5 ppm in assay [4] is 80%. The mortality entry in assay [12], in [14], in assay [15], in assay [16] and in assay [17] was “inactive” in each case.
Take `Cn1nc(-c2c(F)cccc2Cl)nc1-c1ccc(-c2ccc(OC(F)(F)F)cc2)s1`: the mortality in [1] is on record as 90%; in assay [3] it was 70%; in [8], less than 50%. Moreover, the LC50 in assay [2] is 122 µg/mL (≈ 269 µM); in assay [5], 9.6 µg/mL (≈ 21.2 µM); in assay [9] it was 49.9 µg/mL (≈ 110 µM); in assay [10] it was 20.6 µg/mL (≈ 45.4 µM). Also, in [4], the mortality at 2.5 ppm was 90%. Also, the mortality entry in assay [12] is “inactive”. In assay [18], the mortality at 5 ppm amounted to 47%. Further, the LC90 was determined as 59.9 ppm in [9] and 27.7 ppm in [10]. In addition, in [11], the mortality at 50 ppm came out at 90%.
`Cn1nc(-c2c(F)cccc2F)nc1-c1ccc(-c2ccc(C(C)(F)F)cc2Cl)s1`: the mortality entry in assay [12], in [13], in [14], in assay [15], in [16] and in [17] was “inactive” each time.
With `Cc1c(Br)csc1-c1nc(-c2c(F)cccc2Cl)nn1C`, the LC50 in assay [5] stood at 0.8 µg/mL (≈ 2.07 µM); in assay [6], 0.7 µg/mL (≈ 1.81 µM); in assay [19], 0.29 µg/mL (≈ 0.75 µM).
Take `Cc1ccc(-c2ccc(-c3nc(-c4c(F)cccc4Cl)nn3C)s2)cc1`: the mortality result in assay [12], in [13], in assay [14], in assay [16] and in [17] was “inactive” throughout. Also, the mortality in assay [8] is less than 50%.
In the case of `Cn1nc(-c2c(F)cccc2F)nc1-c1ccc(-c2ccc(F)c(F)c2)s1`, the mortality result in [12], in assay [13], in assay [14], in [15], in assay [16] and in assay [17] was “inactive” each time.
Turning to `Cn1nc(-c2c(F)cccc2Cl)nc1-c1ccc(-c2cccc(C(F)(F)F)c2)s1`, the mortality entry in assay [12], in assay [13], in assay [14], in assay [15], in [16] and in assay [17] was “inactive” throughout.
Turning to `Cc1cc(-c2ccc(Cl)c(F)c2)sc1-c1nc(-c2c(F)cccc2Cl)nn1C`, the mortality in assay [1], in assay [3] and in assay [7] was 90% throughout. Moreover, the 50% lethal concentration (LC50) is 19.4 µg/mL (≈ 44.5 µM) in assay [2]; 89 µg/mL (≈ 204 µM) in assay [5]; 0.923 µg/mL (≈ 2.12 µM) in assay [6]; 65 µg/mL (≈ 149 µM) in [9]; 30.2 µg/mL (≈ 69.2 µM) in assay [10]. For the same compound, the mortality at 2.5 ppm in assay [4] is 90%. In addition, the figures for the LC90 in assay [6], in assay [9] and in assay [10] were 933 ppm, 323 ppm and 40.3 ppm, respectively. Also, the mortality result in [15] was “inactive”. For the same compound, the mortality at 50 ppm in assay [11] was 80%.
`Cn1nc(-c2c(F)cccc2Cl)nc1-c1sc(-c2ccc(OC(F)(F)C(F)Br)cc2)cc1Cl` (stereo unspecified): the mortality turned out to be 90% in assay [1], 50% in [3] and 70% in [7]. Moreover, the LC50 was 53.7 µg/mL (≈ 92.4 µM) in assay [2], 70 µg/mL (≈ 120 µM) in [5], less than 1.6 µg/mL in [9] and less than 1.6 µg/mL in assay [10]. In assay [4], the mortality at 2.5 ppm was determined as 90%. Also, the mortality at 5 ppm in [18] is 54%. In assay [15], the mortality entry was “inactive”. In addition, the mortality at 50 ppm in [11] came to 90%.
On to `Cn1nc(-c2c(F)cccc2Cl)nc1-c1sc(-c2ccc(OC(F)(F)F)cc2)cc1Cl`, for which the mortality in [1] stood at 90%; in assay [3], 70%; in assay [7], 90%. Besides, the LC50 in [2] is 62 µg/mL (≈ 127 µM); in assay [5], 65 µg/mL (≈ 133 µM); in assay [9] it was less than 1.6 µg/mL; in assay [10], 4.02 µg/mL (≈ 8.23 µM). In addition, the mortality at 2.5 ppm in assay [4] was determined as 90%. Besides, the mortality at 5 ppm in [18] was determined as 80%. Besides, the mortality entry in [15] is “inactive”. In addition, the LC90 in assay [10] came out at 69.2 ppm. The mortality at 50 ppm in assay [11] turned out to be 90%.
In the case of `Cn1nc(-c2c(F)cccc2Cl)nc1-c1sc(-c2ccc(OC(F)(F)C(F)Cl)cc2)cc1Cl` (stereo unspecified), the mortality in [1] was determined as 90%; in [3] it was 60%. The LC50 in assay [2] is less than 1.6 µg/mL; in assay [5], 78 µg/mL (≈ 145 µM); in assay [9] it was less than 1.6 µg/mL; in assay [10] it was less than 1.6 µg/mL. Further, the mortality at 2.5 ppm in assay [4] stood at 90%. The mortality result in assay [12] and in assay [15] was “inactive” throughout. Also, the mortality at 5 ppm in assay [18] turned out to be 72%. In assay [11], the mortality at 50 ppm turned out to be 90%.
Regarding `Cc1cc(-c2ccc(OC(F)(F)C(F)Br)cc2)sc1-c1nc(-c2c(F)cccc2Cl)nn1C` (stereo unspecified), the mortality is 90% in assay [1], 70% in [3] and less than 50% in assay [7]. Besides, the LC50 was 3.93 µg/mL (≈ 7.01 µM) in [2], 62 µg/mL (≈ 111 µM) in [5], 2.17 µg/mL (≈ 3.87 µM) in [9] and less than 1.6 µg/mL in assay [10]. Also, the mortality at 2.5 ppm in assay [4] is 90%. Also, the mortality at 5 ppm in assay [18] was determined as 89%. Also, the mortality entry in [15] is “inactive”. The mortality at 50 ppm in assay [11] was found to be 90%.
In the case of `Cc1c(-c2ccc(OC(F)(F)C(F)Cl)cc2)csc1-c1nc(-c2c(F)cccc2Cl)nn1C` (stereo unspecified), the mortality in assay [1] came out at 90%; in [3] it was 80%; in assay [7], 70%; in assay [8] it was 90%. Further, the LC50 in assay [2] was 4.38 µg/mL (≈ 8.48 µM); in [5] it was less than 5 µg/mL; in assay [6], less than 5 µg/mL; in assay [9], 1.56 µg/mL (≈ 3.02 µM); in assay [10], less than 1.56 µg/mL. The mortality at 2.5 ppm in assay [4] amounted to 90%. Further, the mortality at 50 ppm in [11] worked out at 80%.
For `Cc1cc(-c2cccc(OC(F)(F)C(F)Cl)c2)sc1-c1nc(-c2c(F)cccc2Cl)nn1C` (stereo unspecified), the results for the mortality in [1] and in assay [3] were 90% and 60%, respectively. In addition, the LC90 in [2] amounted to 151 ppm. For the same compound, the LC50 in assay [2] was 4.38 µg/mL (≈ 8.48 µM); in assay [5] it was 75 µg/mL (≈ 145 µM); in [9], 23.1 µg/mL (≈ 44.7 µM); in assay [10] it was less than 1.6 µg/mL. In addition, in [4], the mortality at 2.5 ppm came to 90%. Further, the mortality entry in [12] and in assay [15] was “inactive” each time. The mortality at 5 ppm in assay [18] worked out at 91%. Besides, the mortality at 50 ppm in assay [11] amounted to 90%.
Consider `O=[N+]([O-])/N=C1\NCCN1Cc1ccc(Cl)nc1` [IMIDACLOPRID], for which the LC50 in assay [5] came to 1.7 µg/mL (≈ 6.65 µM); in assay [6], 0.05 µg/mL (≈ 0.196 µM).
